ChEMBL document CHEMBL1145212, “Fluorinated diaryl sulfides as serotonin transporter ligands: synthesis, structure-activity relationship study, and in vivo evaluation of fluorine-18-labeled compounds as PET imaging agents” (J Med Chem, 2005)

Legend:
Format in all cases: cell-based
[1] = biological target: Sodium-dependent dopamine transporter (Homo sapiens, UniProt Q01959); experiment: In vitro displacement of [3H]GBR-12935 from human dopamine transporter expressed in HEK293 cells
Summary of the method: (§1)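 Competitive binding using cloned human transporters expressed in HEK-293 cells. NET was labelled with [³H]nisoxetine and DAT with [³H]GBR12935, following a previously published procedure.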

[2] = biological target: Sodium-dependent noradrenaline transporter (Homo sapiens, UniProt P23975); experiment: In vitro displacement of [3H]nisoxetine from human norepinephrine transporter expressed in HEK293 cells; summary of the method: as §1
[3] = biological target: Sodium-dependent serotonin transporter (Homo sapiens, UniProt P31645); experiment: In vitro displacement of [3H]paroxetine from human serotonin transporter expressed in HEK293 cells
Sodium-dependent serotonin transporter, sequence (P31645 whole entry): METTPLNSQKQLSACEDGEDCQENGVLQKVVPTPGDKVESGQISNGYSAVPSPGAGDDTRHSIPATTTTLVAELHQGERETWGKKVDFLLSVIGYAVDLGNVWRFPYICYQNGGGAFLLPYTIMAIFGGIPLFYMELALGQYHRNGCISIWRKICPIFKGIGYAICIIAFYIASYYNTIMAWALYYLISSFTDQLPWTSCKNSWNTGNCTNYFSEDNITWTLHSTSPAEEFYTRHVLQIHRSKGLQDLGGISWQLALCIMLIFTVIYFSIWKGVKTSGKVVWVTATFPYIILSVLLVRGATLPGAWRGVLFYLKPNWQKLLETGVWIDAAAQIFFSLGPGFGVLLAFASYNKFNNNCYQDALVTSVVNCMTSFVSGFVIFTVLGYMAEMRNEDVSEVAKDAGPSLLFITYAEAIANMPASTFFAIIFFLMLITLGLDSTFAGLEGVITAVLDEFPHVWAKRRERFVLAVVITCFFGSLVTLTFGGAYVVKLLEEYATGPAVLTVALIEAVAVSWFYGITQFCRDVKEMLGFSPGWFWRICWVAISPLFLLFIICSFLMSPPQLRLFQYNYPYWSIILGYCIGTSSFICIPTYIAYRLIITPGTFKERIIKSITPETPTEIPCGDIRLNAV

Sodium-dependent dopamine transporter, sequence (Q01959 whole entry): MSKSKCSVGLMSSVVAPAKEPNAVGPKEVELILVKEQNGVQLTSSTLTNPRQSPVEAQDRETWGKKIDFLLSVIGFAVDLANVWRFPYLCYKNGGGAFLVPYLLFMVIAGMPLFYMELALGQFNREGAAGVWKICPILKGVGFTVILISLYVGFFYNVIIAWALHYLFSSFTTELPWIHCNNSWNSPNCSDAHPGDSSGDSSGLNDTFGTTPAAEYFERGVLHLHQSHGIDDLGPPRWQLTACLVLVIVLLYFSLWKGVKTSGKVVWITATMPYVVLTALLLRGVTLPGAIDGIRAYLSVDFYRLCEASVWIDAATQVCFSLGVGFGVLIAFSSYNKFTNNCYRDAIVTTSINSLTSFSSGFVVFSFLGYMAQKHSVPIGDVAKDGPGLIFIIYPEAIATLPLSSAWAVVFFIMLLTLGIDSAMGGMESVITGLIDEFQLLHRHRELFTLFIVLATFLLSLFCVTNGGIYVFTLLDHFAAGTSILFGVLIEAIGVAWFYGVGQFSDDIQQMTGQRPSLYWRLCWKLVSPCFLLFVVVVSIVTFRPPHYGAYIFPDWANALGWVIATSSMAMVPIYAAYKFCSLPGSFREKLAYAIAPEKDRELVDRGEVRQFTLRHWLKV
Sodium-dependent noradrenaline transporter, sequence (P23975 whole entry): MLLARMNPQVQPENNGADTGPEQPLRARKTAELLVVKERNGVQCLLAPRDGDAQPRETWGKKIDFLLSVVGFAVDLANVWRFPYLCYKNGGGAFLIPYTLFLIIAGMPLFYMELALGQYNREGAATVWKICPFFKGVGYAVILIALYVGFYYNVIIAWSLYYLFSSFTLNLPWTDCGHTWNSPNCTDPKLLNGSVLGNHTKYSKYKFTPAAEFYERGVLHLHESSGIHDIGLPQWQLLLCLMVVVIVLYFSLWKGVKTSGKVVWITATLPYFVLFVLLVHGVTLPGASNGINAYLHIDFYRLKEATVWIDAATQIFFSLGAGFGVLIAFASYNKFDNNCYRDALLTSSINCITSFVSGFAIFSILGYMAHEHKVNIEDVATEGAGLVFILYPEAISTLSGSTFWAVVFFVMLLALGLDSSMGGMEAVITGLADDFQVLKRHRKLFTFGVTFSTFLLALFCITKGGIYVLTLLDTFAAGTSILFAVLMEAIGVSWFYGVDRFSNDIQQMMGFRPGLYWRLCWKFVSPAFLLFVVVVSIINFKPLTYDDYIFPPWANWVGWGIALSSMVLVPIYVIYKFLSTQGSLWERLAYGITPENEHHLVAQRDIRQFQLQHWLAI

Structure (SMILES)	Ki [1] [µM]	Ki [2] [µM]	Ki [3] [µM]
CCNCc1ccccc1Sc1ccc(C)cc1N	2.12	7.55	
CCCNCc1ccccc1Sc1ccc(C)cc1N	3.55	> 10	
Cc1ccc(Sc2ccccc2CNCCF)c(N)c1	4.43	3.91	0.0713
C=CCNCc1ccccc1Sc1ccc(C)cc1N	2.91	3.82	
